Shown are actives, neighbours in structure and some others; about 1.8% of the full set was active somewhere.
CHRM5 PAM – positive allosteric modulators of human muscarinic M5 receptor; P08912; CHO-K1 hM5, Fluo-8 calcium, ACh EC20 PAM; 0% = ACh EC20, 100% = ACh EC100; activation, % at 3 µM; 0.3% of 360,000 active; AID 624038;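 active means activation above the run cutoff, the mean activation of all test compounds plus 3 SD, cut at about 18% in these data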
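Measured by: Fluo-8 calcium fluorescence; material: human M5 receptor in CHO-K1 cells; schedule: Post-acetylcholine fluorescence recording 140 s; benchmarks: low control EC20 acetylcholine (0%), high control EC100 acetylcholine (100%); read-out: Max/basal fluorescence ratio as % of EC20–EC100 ACh window; compound: single dose, 3 µM nominal final test concentration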
CHRM5 antagonist – blocks acetylcholine activation of human M5 receptor; P08912; CHO-hM5 cells, Fluo-8 calcium fluorescence, ACh EC80; inhibition, % at 3 µM; 0.59% of 360,000 active;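 active means inhibition above a per-plate cutoff, the mean of that plate's test compounds plus 3 SD, cut at about 27% in these data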;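 further: 0% = acetylcholine EC80 with DMSO and 100% = DMSO without agonist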
CHRM4 antagonist – CHRM4 antagonism in calcium assay | P08173 | CHO-hM4 cells, ACh EC80, Fluo-8 calcium fluorescence | inhibition, % at 3 µM | 0.73% of 360,000 active | AID 624125;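 active means inhibition above its plate's cutoff, the mean inhibition of sample wells plus 3 SD, cut at about 27% in these data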;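 further: 0% = acetylcholine EC80 with DMSO and 100% = DMSO without agonist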
Target sequence (P08173 whole entry, looked up): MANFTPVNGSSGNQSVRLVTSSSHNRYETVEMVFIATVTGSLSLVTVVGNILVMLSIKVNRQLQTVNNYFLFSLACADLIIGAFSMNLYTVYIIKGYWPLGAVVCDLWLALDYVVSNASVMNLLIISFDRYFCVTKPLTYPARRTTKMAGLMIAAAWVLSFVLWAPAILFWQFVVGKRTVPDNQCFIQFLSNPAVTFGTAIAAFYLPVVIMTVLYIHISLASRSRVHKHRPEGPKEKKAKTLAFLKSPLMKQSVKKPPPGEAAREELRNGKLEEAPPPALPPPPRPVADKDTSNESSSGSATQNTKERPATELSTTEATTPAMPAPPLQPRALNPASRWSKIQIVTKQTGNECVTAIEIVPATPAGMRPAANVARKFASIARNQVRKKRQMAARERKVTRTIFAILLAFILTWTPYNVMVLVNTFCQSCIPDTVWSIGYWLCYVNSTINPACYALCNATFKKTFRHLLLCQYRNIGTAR
M5 ag – agonists of human muscarinic M5 receptor (CHRM5); CHO-K1 hM5 cells, Fluo-8 calcium fluorescence; 0% DMSO wells, 100% maximal acetylcholine response; activation, % at 3 µM; 0.19% of 360,000 active; AID 624037;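 active means activation above the run's mean over test compounds plus 3 SD, cut at about 23% in these data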;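 further: signal is peak over basal fluorescence ratio across the kinetic read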
M4 PAM – CHRM4 positive allosteric modulation; AID 624126; activation, % at 3 µM; 0.4% of 360,000 active; CHO-K1 hM4/Gqi5, Fluo-8 calcium fluorescence, ACh EC20; 0% = ACh EC20, 100% = maximal ACh;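 active means activation above its plate's cutoff, the mean activation of sample wells plus 3 SD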
M4 ag – CHRM4 agonism in calcium assay; CHO-K1 hM4/Gqi5, Fluo-8 calcium fluorescence; vehicle 0%, full acetylcholine response 100%; AID 624127; 0.14% of 360,000 active; activation, % at 3 µM;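 active means activation above the run mean over all test wells plus 3 SD, cut at about 32% in these data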;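 further: peak over basal fluorescence ratio per well then scaled between controls; 0% = DMSO wells and 100% = acetylcholine at EC100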
Starred values were filed as active, the others as inactive.

SMILES | CHRM5 PAM | CHRM5 antagonist | CHRM4 antagonist | M5 ag | M4 PAM | M4 ag
Cc1c(N=NC2=C(O)CC(C)(C)CC2=O)cc2c(c1[N+](=O)[O-])C(C)(C)CC2(C)C | 23.1* | -24.1 | -5.9 | 3.6 | -3.6 | 0.8
COc1ccc(CCNc2ncnc3c2oc2ccccc23)cc1OC | -16.1 | 50.3* | 26.2 | 6.7 | -21.3 | 20.7
COc1ccc2nc(SCC(=O)Nc3ccc(S(=O)(=O)Nc4nccc(C)n4)cc3)[nH]c2c1 | 2.1 | 14.5 | 34.8* | 4.0 | 22.9 | 1.2
Cc1ccc(NS(=O)(=O)c2cc(NC(=O)c3ccc4c(c3)NC(=O)CS4)ccc2C)c(C)c1 | -8.7 | 0.9 | 0.9 | -2.6 | -5.4 | 1.7
O=C(NNc1ccc([N+](=O)[O-])cc1)c1ccccc1Cl | -6.3 | 8.8 | 4.7 | 1.3 | -5.2 | 2.7
CC1CC(C)CN(C(=O)C(C)N2CCN(S(=O)(=O)c3ccc(Br)s3)CC2)C1 (centres undefined) | -4.4 | 7.7 | 0.3 | -5.3 | 2.6 | 2.1
COc1cc(C)ccc1OCc1cc(C(=O)N2CCN(C)C[C@@H]2c2ccccc2)no1 | -0.4 | -13.9 | -28.2 | -2.8 | -2.6 | 9.6
Clc1cccc(-c2nc3c4ccccc4ccn3c2CC2CCCCC2)c1 | -5.3 | -3.4 | 0.3 | -0.1 | -1.5 | 3.1
CC(NC(=O)Cn1c(=O)[nH]c2ccsc2c1=O)C12CC3CC(CC(C3)C1)C2 (centres undefined) | 0.8 | -2.6 | 0.2 | 0.9 | 19.2* | 0.9
CCOC(=O)N1CCC(N2C(=O)c3ccc(C(=O)O)cc3C2=O)CC1 | 21.1* | -4.1 | -3.3 | -3.3 | 4.1 | 0.8
CC(CN(C)C)CN1c2ccccc2Sc2ccccc21 (centres undefined) | -19.0 | 97.9* | 82.1* | 1.2 | -18.0 | 9.1
CCN(CC)CCNC(=O)c1ccc(NC(=O)C2CCN(c3ncnc4sc(C)c(C)c34)CC2)cc1 | -4.5 | 2.5 | 57.6* | -7.1 | 8.4 | 80.5*
Cc1ccc(Sc2c([N+](=O)[O-])c(C)nn2C)cc1 | -32.6 | 27.8* | 62.9* | -20.0 | -63.0 | -0.4
CC(C)c1ccc(/C=C/C(=O)NC(=S)Nc2ccc(CN3CCOCC3)cc2)cc1 | -17.9 | 40.6* | 13.9 | -8.3 | -14.3 | 2.8
Cc1ccc(OCC(=O)N(Cc2ccco2)C2CCS(=O)(=O)C2)cc1C (centres undefined) | 1.0 | -1.5 | -7.1 | 3.2 | 6.6 | 1.8
CCOc1ccc(CCNC(=O)CSc2n[nH]c(N)n2)cc1OCC | -8.2 | 29.6* | 13.1 | -3.1 | -6.7 | 0.0
COc1cc(C(=O)NCC(c2ccco2)N2CCCC2)ccc1OCc1ccc(Cl)cc1Cl (centres undefined) | -42.7 | -11.4 | 51.9* | -11.1 | -16.6 | 4.9
COc1cc(OC)c(NC(=O)c2c(-c3ccccc3)noc2C)cc1Cl | 18.4* | -12.3 | -0.6 | 1.9 | 8.8 | -1.1
CC(C)C[C@H]1CNC(=O)C(=O)N1CC1CCN(CC2CCC(C)CC2)CC1 (some centres undefined) | 3.9 | 0.3 | 2.8 | -1.6 | -8.9 | 0.0
Cc1nc(S/C(=C/c2ccc(OCc3ccc(C(=O)O)cc3)cc2)C(=O)O)n[nH]1 | -3.3 | 11.7 | 1.1 | -0.8 | -4.7 | -0.6
O=S(=O)(c1ccc2oc3ccc(S(=O)(=O)N4CCCCC4)cc3c2c1)N1CCCCC1 | 2.0 | -7.4 | 3.9 | 0.6 | -5.4 | -0.7
Cc1nc2ccccc2c(=O)n1NC(=O)c1cccc([N+](=O)[O-])c1 | 6.3 | -13.8 | 2.2 | -1.1 | 8.9 | 1.3
O=C(NNC(=O)c1cc(Cl)ccc1O)c1cccc(S(=O)(=O)N2CCOCC2)c1 | 3.1 | 0.7 | 13.1 | 0.8 | -3.3 | 0.4
COc1ccc(CNC(=O)COc2ccc(Br)c(C)c2)cc1 | -4.8 | 1.5 | 5.7 | -5.8 | -3.0 | 0.4
CCc1ccc(C(O)c2ncc(-c3ccc(Cl)cc3)[nH]2)cc1 (centres undefined) | -3.1 | 7.4 | -1.9 | 0.3 | -0.4 | 4.0
SMILES | CHRM5 PAM | CHRM5 antagonist | CHRM4 antagonist | M5 ag | M4 PAM | M4 ag
Cc1cc(C)nc(NS(=O)(=O)c2ccc(NC(=O)CSc3nc4ccccc4[nH]3)cc2)n1 | 2.0 | 0.0 | -1.2 | -3.2 | 11.2 | 0.3
COC(=O)c1ccc(/C=C/c2c(-c3ccsc3)oc3ccc(N4CCOCC4)cc23)cc1 | 6.5 | 6.3 | 15.7 | 0.2 | 1.7 | 0.8
CC(=O)Nc1ccc(CN2CCCN(C)CC2)cc1 | -15.5 | 29.9* | 1.2 | -6.3 | 0.2 | 1.7
c1ccc(CNc2nc(NCc3ccccc3)c3ccccc3n2)cc1 | -21.3 | 39.4* | 48.8* | 9.8 | -17.4 | 44.9*
COc1ccc(C(=O)NNS(=O)(=O)c2ccccc2)cc1OC | 3.0 | 4.7 | 1.0 | -3.7 | 2.4 | 0.8
COc1cccc(N2CCN(C(=O)c3cccn4c(=O)c5c(C)c(C)sc5nc34)CC2)c1 | 18.6* | -14.6 | 2.4 | 7.6 | 3.0 | 2.0
Oc1c(N=Nc2ccccn2)ccc2ccccc12 | -14.0 | 33.2* | 34.6* | -7.1 | -0.2 | 0.6
Cc1ccc(C)c(OCCC(=O)OCC(=O)NCCNC(=O)COC(=O)CCOc2cc(C)ccc2C)c1 | -31.4 | 34.5* | 38.5* | 7.7 | -15.0 | 27.0
N#Cc1ccc(/C=C/C(=O)c2ccc3c(c2)OCO3)cc1 | -7.5 | -15.9 | -19.2 | -6.5 | 17.4* | 1.4
COc1ccc(C(C(=O)NC2CCCC2)N(C(=O)c2snc(C(N)=O)c2N)c2cccc(O)c2)cc1 (centres undefined) | -13.5 | 26.9* | 8.2 | -0.1 | -11.0 | 20.5
C[C@H](NC(=O)c1ccccc1Cl)C(=O)Nc1ccccc1F | -0.5 | 10.9 | 75.0* | -2.5 | -21.1 | -5.5
Nc1nc2ccc(Cl)cc2cc1C(=O)NCCc1ccc(Cl)cc1Cl | -6.3 | 12.7 | -4.2 | 2.0 | 5.0 | 4.2
C=C1CCc2c([nH]c3ccc(OCC(C)C)cc23)C1=O | 5.7 | 4.8 | 4.2 | -3.5 | 3.9 | -0.3
COc1ccccc1N(C)S(=O)(=O)c1ccc(C(=O)NCc2ccc3c(c2)OCO3)cc1 | -14.8 | 8.0 | 10.4 | 3.4 | -16.4 | 18.3
N[C@H]1C(O)O[C@H](CO)[C@@H](O)[C@@H]1O (some centres undefined) | -3.1 | 10.4 | 12.4 | -0.2 | -1.9 | -0.1
COCCN(C(=O)COC(=O)Cc1cccc(OC)c1)c1c(N)n(CC(C)C)c(=O)[nH]c1=O | 3.2 | -4.8 | 2.1 | 2.6 | 8.2 | 0.5
O=S(=O)(NC1CCCC1)c1ccc(S(=O)(=O)NC2CCCC2)cc1 | -8.0 | 2.0 | 10.7 | 28.2* | -0.4 | 9.2
COc1ccc(NC(=O)Nc2ccc(F)c(Cl)c2)cc1 | -16.9 | 35.0* | 5.0 | 3.6 | -5.7 | 15.8
CN(C)CCCNC(=O)N1c2ccccc2C=Cc2ccccc21 | -29.4 | 71.7* | 67.8* | -21.6 | -15.7 | 0.5
CCn1c(SCC(=O)NNC(=O)c2ccc(C)cc2)nnc1C(C)C | 0.2 | 3.1 | -14.6 | -4.2 | 15.2* | 0.9
